For orientation: inhibition means the share of the control response that was lost under treatment. As a reminder, the Emax is the size of the effect at its maximum, as opposed to the concentration needed. Usually IC50 stands for the concentration that gives 50% inhibition.

For test [1], the target named is T1, Urotensin-2 receptor (Homo sapiens) (UniProt Q9UKP6).
T1 sequence (whole entry): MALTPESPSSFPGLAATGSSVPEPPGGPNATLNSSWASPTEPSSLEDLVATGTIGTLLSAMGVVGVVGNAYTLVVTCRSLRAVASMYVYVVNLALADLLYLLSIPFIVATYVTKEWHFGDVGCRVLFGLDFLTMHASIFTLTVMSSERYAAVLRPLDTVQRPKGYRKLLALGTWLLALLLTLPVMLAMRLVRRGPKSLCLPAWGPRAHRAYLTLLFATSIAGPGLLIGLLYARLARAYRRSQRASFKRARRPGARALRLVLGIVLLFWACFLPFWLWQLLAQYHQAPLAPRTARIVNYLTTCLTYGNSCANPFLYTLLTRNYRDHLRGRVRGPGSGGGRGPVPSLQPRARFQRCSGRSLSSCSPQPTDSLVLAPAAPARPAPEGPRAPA
Nature of the test: Displacement of [125I]-hU2 from human UT2 receptor expressed in CHO cells at 10^-5 M after 90 mins by gamma counter assay. Type of test: cell-based.

Test [2] addresses T2, Urotensin-2 receptor (Rattus norvegicus) (UniProt P49684).
T2 sequence (whole entry): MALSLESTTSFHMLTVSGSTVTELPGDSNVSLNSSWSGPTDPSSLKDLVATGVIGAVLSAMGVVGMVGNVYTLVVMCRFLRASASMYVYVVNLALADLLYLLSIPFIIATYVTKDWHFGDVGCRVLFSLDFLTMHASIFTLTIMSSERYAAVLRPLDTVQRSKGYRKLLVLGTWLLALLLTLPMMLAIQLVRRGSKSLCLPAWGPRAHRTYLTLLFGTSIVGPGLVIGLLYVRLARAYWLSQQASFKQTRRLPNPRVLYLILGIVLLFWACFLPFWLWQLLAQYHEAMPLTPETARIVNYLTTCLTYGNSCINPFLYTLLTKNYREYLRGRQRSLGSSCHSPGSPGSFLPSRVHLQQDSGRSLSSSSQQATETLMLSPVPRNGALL
Nature of the test: Partial agonist activity at UT2 receptor in Sprague-Dawley rat thoracic aorta ring assessed as induction of aortic contractions at 10 to 100 uM relative to KCl. The test is classed as tissue-based. A digest of the protocol: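 Peptides applied alone to rat aortic rings to test for induced contraction. Response expressed as percent of KCl-induced contraction.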

For test [3], the target named is T2, Urotensin-2 receptor (Rattus norvegicus). Description: Antagonist activity at UT2 receptor in Sprague-Dawley rat thoracic aorta ring assessed as Emax for URP-induced aortic contractions at 10^-5M relative to KCl. The test is classed as tissue-based. The gist of the method:
(§1)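 Rat aortic rings pre-exposed to test peptide at 10^-5 M, then given cumulative increasing concentrations (10^-11 to 10^-6 M) of hUII or URP. Contraction measured to give pEC50 and Emax, expressed relative to KCl-induced contraction. Mean ± SEM; unpaired Student's t test against hUII or URP alone.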

The target is the same in test [4]. Description: Antagonist activity at UT2 receptor in Sprague-Dawley rat thoracic aorta ring assessed as Emax for hU2-induced aortic contractions at 10^-5M relative to KCl. Type of test: tissue-based. The gist of the method: as §1
A further test addresses T3, Urotensin-2 receptor (Homo sapiens, UniProt Q9UKP6).
T3 sequence (Q9UKP6 whole entry): T1 sequence (whole entry)
Description: Displacement of [125I]-hU2 from human UT2 receptor expressed in CHO cells after 90 mins by gamma counter assay. The test is classed as cell-based. A digest of the protocol: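 CHO cells overexpressing human UT receptor incubated with test peptide. Displacement of 125I-hUII from UT measured. At least three independent experiments, each determination in triplicate; mean ± S.E.M.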
For orientation: Displacement assays read how much labelled ligand stays bound in the presence of the test substance.

The source made the active and inactive calls. The rule behind the calls is not given here. Where a SMILES comes first, the peptide text is derived from it.

Take `CC(C)[C@H](NC(=O)[C@@H]1CSSC[C@H](NC(=O)[C@@H](N)CC(=O)O)C(=O)N[C@@H](Cc2ccccc2)C(=O)N[C@@H](Cc2c[nH]c3ccccc23)C(=O)NN(CCCCN)S(=O)(=O)N[C@@H](Cc2ccc(O)cc2)C(=O)N1)C(=O)O` (HELM PEPTIDE1{D.C.F.W.[NCCCCN(N[*:1])S(=O)(=O)N[C@@H](Cc1ccc(O)cc1)C(=O)[*:2]].C.V}$PEPTIDE1,PEPTIDE1,2:R3-6:R3$$$V2.0): the inhibition in test [1] stood at 40%. Further, in test [2], the outcome was inactive. The results for the maximal response (Emax) in test [3] and in test [4] were 110% and 83%, respectively. The IC50 at Urotensin-2 receptor was more than 1000 nM.

`CC(C)[C@H](NC(=O)[C@@H]1CSSC[C@H](NC(=O)[C@H](CC(=O)O)NC(=O)[C@@H]2CCCN2C(=O)[C@@H](NC(=O)[C@@H](N)CCC(=O)O)[C@@H](C)O)C(=O)N[C@@H](Cc2ccccc2)C(=O)N[C@@H](Cc2c[nH]c3ccccc23)C(=O)N[C@@H](CCCCN)C(=O)N[C@@H](Cc2ccc(O)cc2)C(=O)N1)C(=O)O`: the result in test [2] was Active.

Turning to `CC(C)[C@H](NC(=O)[C@@H]1CSSC[C@H](NC(=O)[C@@H](N)CC(=O)O)C(=O)N[C@@H](Cc2ccccc2)C(=O)NN(Cc2ccccc2)S(=O)(=O)N[C@@H](CCCCN)C(=O)N[C@@H](Cc2ccc(O)cc2)C(=O)N1)C(=O)O` (HELM PEPTIDE1{D.C.F.[NCCCC[C@H](NS(=O)(=O)N(Cc1ccccc1)N[*:1])C(=O)[*:2]].Y.C.V}$PEPTIDE1,PEPTIDE1,2:R3-6:R3$$$V2.0), the inhibition in test [1] was 40%. Also, the Efficacy in test [2] came to 3%. Besides, the Emax in test [3] stood at 101%; in test [4] it was 87%. The molecule further displayed an IC50 at Urotensin-2 receptor of more than 1000 nM.

As for `CC(C)[C@H](NC(=O)[C@@H]1CSSC[C@H](NC(=O)[C@H](C)N)C(=O)N[C@@H](Cc2ccccc2)C(=O)N[C@@H](Cc2c[nH]c3ccccc23)C(=O)N[C@@H](CCCCN)C(=O)N[C@@H](Cc2ccc(O)cc2)C(=O)N1)C(=O)O`, the outcome in test [2] was Active.

As to `CC(C)[C@H](NC(=O)[C@@H]1CSSC[C@H](NC(=O)[C@@H](N)CC(=O)O)C(=O)N[C@@H](Cc2ccccc2)C(=O)N[C@@H](Cc2c[nH]c3ccccc23)C(=O)NN(CCCCN(C)C)S(=O)(=O)N[C@@H](Cc2ccc(O)cc2)C(=O)N1)C(=O)O` (HELM PEPTIDE1{D.C.F.W.[CN(C)CCCCN(N[*:1])S(=O)(=O)N[C@@H](Cc1ccc(O)cc1)C(=O)[*:2]].C.V}$PEPTIDE1,PEPTIDE1,2:R3-6:R3$$$V2.0), the inhibition in test [1] is 40%. The outcome in test [2] was inactive. For the same molecule, the figures for the Emax in test [3] and in test [4] were 110% and 83%, respectively. Further, on Urotensin-2 receptor, the IC50 is more than 1000 nM.

For the molecule `CC(C)[C@H](NC(=O)[C@@H]1CSSC[C@H](NC(=O)[C@@H](N)CC(=O)O)C(=O)N[C@@H](Cc2ccccc2)C(=O)NN(Cc2ccc(-c3ccccc3)cc2)S(=O)(=O)N[C@@H](CCCCN)C(=O)N[C@@H](Cc2ccc(O)cc2)C(=O)N1)C(=O)O`, the inhibition in test [1] was 40%. Besides, in test [2], the Efficacy is 3%. For the same molecule, the results for the Emax in test [3] and in test [4] were 69% and 51%, respectively. Further, the IC50 on Urotensin-2 receptor was more than 1000 nM.

Molecule `CC(C)[C@H](NC(=O)[C@@H]1CSSC[C@H](NC(=O)[C@@H](N)CC(=O)O)C(=O)N[C@@H](Cc2ccccc2)C(=O)NN(Cc2ccc3ccccc3c2)S(=O)(=O)N[C@@H](CCCCN)C(=O)N[C@@H](Cc2ccc(O)cc2)C(=O)N1)C(=O)O` came in with an inhibition in test [1] of 40%. Besides, the Efficacy in test [2] was 3%. The results for the Emax in test [3] and in test [4] were 105% and 65%, respectively. On Urotensin-2 receptor, this molecule gave an IC50 of more than 1000 nM.

Turning to `CC(C)[C@H](NC(=O)[C@@H]1CSSC[C@H](NC(=O)[C@@H](N)CC(=O)O)C(=O)N[C@@H](Cc2ccccc2)C(=O)NN(Cc2cccc3ccccc23)S(=O)(=O)N[C@@H](CCCCN)C(=O)N[C@@H](Cc2ccc(O)cc2)C(=O)N1)C(=O)O`, in test [1], the inhibition was 40%. Further, the Efficacy in test [2] was determined as 3%. Also, the Emax in test [3] stood at 38%; in test [4], 29%. On Urotensin-2 receptor, this molecule came in with an IC50 of more than 1000 nM.

Values taken from ChEMBL document CHEMBL3822356, “Urotensin II((4-11)) Azasulfuryl Peptides: Synthesis and Biological Activity” (J Med Chem, 2016).
